Key:
SK-Lu-1 cells [1] = experiment: Annexin V FITC and PI flow cytometry assay for apoptosis; type: cell-based, human; details: 24 h; for % Necrotic cells: Annexin-V/PI (Q2-1); for % Late apoptosis cells: Annexin-V/PI (Q2-2); for % Early apoptosis cells: Annexin-V/PI (Q2-4); for % Total apoptosis cells: early + late
Outline: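 SK-LU-1 cells (3 × 10^5 per 25 cm2 flask; DMEM, 7–10% FBS, penicillin/streptomycin, 37 °C, 5% CO2) exposed 24 h to test compound. Controls: DMSO 0.5%, ellipticine 1.3 μM, vincristine 0.4 and 4 μM. Cells were harvested, washed in cold PBS and resuspended in annexin-binding buffer. They were stained with FITC-annexin V plus PI (100 μg mL−1 working solution) for 15 min at room temperature, then diluted and analysed by flow cytometry.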

[2] = tested on: breast (MCF7, HTB-22™) cancer cell line; details: read-out: IC50 MCF7; MCF7 cells; cited from earlier work
SK-Lu-1 cells [3] = experiment: Cell cycle analysis by flow cytometry; type: cell-based, human; details: 24 h
Outline: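 Log-phase SK-LU-1 cells (3 × 10^5 per 25 cm2 flask) treated 24 h with test compound at 0.08, 0.16 or 0.32 μM. Controls: DMSO 0.05%, ellipticine 1.3 μM, vincristine 0.4 and 4 μM. Cells were PBS-washed and fixed in ice-cold 70% ethanol at −20 °C for 2 h. They were then treated with RNase A (1 mg mL−1, 37 °C, 15 min), stained with PI for 30 min and analysed by flow cytometry.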

SK-Lu-1 cells [4] = details: read-out: IC50 SK-Lu-1; cited from earlier work
[5] = tested on: caspase-3/7 activation in human lung SK-LU-1 cancer cells; experiment: Caspase-3/7 assay; type: cell-based; details: SK-LU-1 cells, 0.08 μM, 0.16 μM, and 0.32 μM
Outline: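 SK-LU-1 cells (2 × 10^5 per well) incubated 5 h at 37 °C, 5% CO2, with test compound at 0.08, 0.16 or 0.32 μM. Controls: ellipticine 1.3 μM, vincristine 4 μM; solvent served as blank. Apo-ONE caspase-3/7 reagent was added, briefly shaken and left at room temperature for 1–18 h. Fluorescence was read at Ex 485/Em 530 nm. Activity = sample RFU minus blank RFU.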

[6] = tested on: hepatocellular carcinoma (HepG2, ATCC number HB-8065); details: read-out: IC50 HepG2; HepG2 cells; cited from earlier work
SK-Lu-1 cells [7] = experiment: Cell nucleus staining with Hoechst 33342; type: cell-based, human; details: 0.08 μM, 0.16 μM, and 0.32 μM, 24 h
[8] = tested on: epidermoid carcinoma (KB, ATCC number CCL-17); details: read-out: IC50 KB; KB cells; cited from earlier work
[9] = tested on: human embryonic kidney (HEK-293, ATCC number CRL-1573) cell line; details: read-out: IC50 Hek-293; non-cancerous Hek-293 cells; cited from earlier work

**Q.** For `COc1cccc(C2C3=C(COC3=O)NC3=C2C(=O)c2ccccc2C3=O)c1` (stereo not shown) [5a, 11-(3-Methoxyphenyl)-4,11-dihydrobenzo[g]furo[3,4-b]quinoline-1,5,10(3H)-trione], which “% Necrotic cells” value (SK-Lu-1 cells [1]; SK-LU-1, 0.08 μM) is on record?
**A.** 0.59%

**Q.** What about the “% Late apoptosis cells” value (SK-Lu-1 cells [1]; SK-LU-1, 0.08 μM) of the same compound?
**A.** 0.82%

**Q.** And the “% Early apoptosis cells” value (SK-Lu-1 cells [1]; SK-LU-1, 0.08 μM)?
**A.** 1.30%

**Q.** What about the “% Total apoptosis cells” value (SK-Lu-1 cells [1]; SK-LU-1, 0.08 μM) of the same compound?
**A.** 2.12%

**Q.** What about the “% Necrotic cells” value (SK-Lu-1 cells [1]; SK-LU-1, 0.16 μM) of the same compound?
**A.** 2.64%

**Q.** And the “% Late apoptosis cells” value (SK-Lu-1 cells [1]; SK-LU-1, 0.16 μM)?
**A.** 2.40%

**Q.** What about the “% Early apoptosis cells” value (SK-Lu-1 cells [1]; SK-LU-1, 0.16 μM) of the same compound?
**A.** 7.23%

**Q.** What about the “% Total apoptosis cells” value (SK-Lu-1 cells [1]; SK-LU-1, 0.16 μM) of the same compound?
**A.** 9.63%

**Q.** What about the “% Necrotic cells” value (SK-Lu-1 cells [1]; SK-LU-1, 0.32 μM) of the same compound?
**A.** 4.68%

**Q.** What about the “% Late apoptosis cells” value (SK-Lu-1 cells [1]; SK-LU-1, 0.32 μM) of the same compound?
**A.** 4.25%

**Q.** And the “% Early apoptosis cells” value (SK-Lu-1 cells [1]; SK-LU-1, 0.32 μM)?
**A.** 11.59%

**Q.** What about the “% Total apoptosis cells” value (SK-Lu-1 cells [1]; SK-LU-1, 0.32 μM) of the same compound?
**A.** 15.84%

**Q.** And the IC50 [2]?
**A.** > 2500 nM

**Q.** What about the “Percentage of cell by phases, % G0/G1” value (SK-Lu-1 cells [3]; SK-LU-1, 0.08 μM) of the same compound?
**A.** 47.91%

**Q.** What about the “Percentage of cell by phases, % G2/M” value (SK-Lu-1 cells [3]; SK-LU-1, 0.08 μM) of the same compound?
**A.** 20.58%

**Q.** What about the “Percentage of cell by phases, % S” value (SK-Lu-1 cells [3]; SK-LU-1, 0.08 μM) of the same compound?
**A.** 30.45%

**Q.** And the “Percentage of cell by phases, % G0/G1” value (SK-Lu-1 cells [3]; SK-LU-1, 0.16 μM)?
**A.** 0.58%

**Q.** And the “Percentage of cell by phases, % G2/M” value (SK-Lu-1 cells [3]; SK-LU-1, 0.16 μM)?
**A.** 82.17%

**Q.** What about the “Percentage of cell by phases, % S” value (SK-Lu-1 cells [3]; SK-LU-1, 0.16 μM) of the same compound?
**A.** 5.78%

**Q.** What about the “Percentage of cell by phases, % G0/G1” value (SK-Lu-1 cells [3]; SK-LU-1, 0.32 μM) of the same compound?
**A.** 0.28%

**Q.** And the “Percentage of cell by phases, % G2/M” value (SK-Lu-1 cells [3]; SK-LU-1, 0.32 μM)?
**A.** 84.70%

**Q.** What about the “Percentage of cell by phases, % S” value (SK-Lu-1 cells [3]; SK-LU-1, 0.32 μM) of the same compound?
**A.** 4.05%

**Q.** What about the IC50 (SK-Lu-1 cells [4]) of the same compound?
**A.** < 40 nM

**Q.** And the “caspase-3/7 activity as compared to Ellipticine (1.3 μM)” value [5]?
**A.** 4-5 fold

**Q.** What about the IC50 [6] of the same compound?
**A.** 460 ± 10 nM

**Q.** And the “changes in cell morphology (Hoechst staining)” value (SK-Lu-1 cells [7])?
**A.** nucleus fragmentation and chromatin condensation

**Q.** What about the IC50 [8] of the same compound?
**A.** 1230 ± 10 nM

**Q.** And the IC50 [9]?
**A.** 9350 ± 440 nM
